The values below come from ChEMBL document CHEMBL1124510, “(+/-)-7-chloro-8-hydroxy-1-(4'-[125I]iodophenyl)-3-methyl-2,3,4,5- tetrahydro-1H-3-benzazepine: a potential CNS D-1 dopamine receptor imaging agent” (J Med Chem, 1989).

For data set [1], the species on record is Rattus norvegicus. Nature of the data set: Selectivity ratio for biodistribution in brain and blood of rats after 15 minutes; Expressed as percent dose/gram ratio. Format: ADME, organism-based. The conditions noted are these: 0.25 h. Summed up: (§1)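 After femoral iv injection of [125I]FISCH in saline into halothane-anesthetized male Sprague-Dawley rats, tissues were weighed and gamma-counted. Percent dose/gram was calculated against the diluted injected dose, and the ratio was taken from the percent dose/gram values.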

The species named for data set [2] is Rattus norvegicus. Nature of the data set: Selectivity ratio for biodistribution in brain and blood of rats after 2 minutes; Expressed as percent dose/gram ratio. Format: ADME, organism-based. In outline:
as §1

Data set [3] is filed under the species Rattus norvegicus. Nature of the data set: Selectivity ratio for biodistribution in brain and blood of rats after 60 minutes; Expressed as percent dose/gram ratio. Particulars: 1 h. Format: ADME, organism-based. Summed up: as §1
Data set [4] concerns Rattus norvegicus. Description: In vivo biodistribution in rats after an intravenous injection at 60 min was determined in spleen; Expressed as percent dose/organ. Format: ADME, organism-based. Particulars: 1 h. In outline:
(§2)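 [125I]FISCH in 0.2 mL saline was injected into the femoral vein of male Sprague-Dawley rats (225-300 g) under halothane. Rats were killed by cardiac excision at set times. Organs were weighed and gamma-counted against diluted aliquots of the dose. Blood and muscle totals assume 7% and 40% of body weight. Results are averages of six rats ± SD.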

Data set [5] deals with Rattus norvegicus. Nature of the data set: In vivo biodistribution in rats after an intravenous injection at 60 min was determined in thyroid; Expressed as percent dose/organ. Format: ADME, organism-based, Thyroid gland. Particulars: 1 h. In outline:
as §2

Data set [6] has as its system Rattus norvegicus. Nature of the data set: In vivo biodistribution in rats after an intravenous injection at 60 min was determined in lung; Expressed as percent dose/organ. Particulars: 1 h. Format: ADME, organism-based. In outline:
as §2

Data set [7] deals with Rattus norvegicus. Nature of the data set: In vivo biodistribution in rats after an intravenous injection at 60 min was determined in skin; Expressed as percent dose/organ. Format: ADME, organism-based. The conditions noted are these: 1 h. Summed up:
as §2

Data set [8] relates to Rattus norvegicus. Description: In vivo biodistribution in rats after an intravenous injection at 15 min was determined in heart; Expressed as percent dose/organ. The format is ADME, organism-based. The conditions noted are these: 0.25 h. Summed up: as §2
Data set [9] concerns Rattus norvegicus. Description: In vivo biodistribution in rats after an intravenous injection at 15 min was determined in liver; Expressed as percent dose/organ. The format is ADME, organism-based. Particulars: 0.25 h. In outline:
as §2

Data set [10] deals with Rattus norvegicus. Description: In vivo biodistribution in rats after an intravenous injection at 15 min was determined in lung; Expressed as percent dose/organ. The format is ADME, organism-based. The conditions noted are these: 0.25 h. In outline: as §2
Data set [11] concerns Rattus norvegicus. Description: In vivo biodistribution in rats after an intravenous injection at 15 min was determined in muscle; Expressed as percent dose/organ. The format is ADME, organism-based, Muscle tissue. Particulars: 0.25 h. In outline: as §2
For data set [12], the system named is Rattus norvegicus. Nature of the data set: In vivo biodistribution in rats after an intravenous injection at 15 min was determined in skin; Expressed as percent dose/organ. Format: ADME, organism-based. The conditions noted are these: 0.25 h. In outline:
as §2

The test system of data set [13] is Rattus norvegicus. Nature of the data set: In vivo biodistribution in rats after an intravenous injection at 15 min was determined in spleen; Expressed as percent dose/organ. Format: ADME, organism-based. The conditions noted are these: 0.25 h. Summed up: as §2
Data set [14] relates to Rattus norvegicus. Nature of the data set: In vivo biodistribution in rats after an intravenous injection at 15 min was determined in thyroid; Expressed as percent dose/organ. The format is ADME, organism-based, Thyroid gland. The conditions noted are these: 0.25 h. Summed up:
as §2

The subject of data set [15] is Rattus norvegicus. Description: In vivo biodistribution in rats after an intravenous injection at 15 min was determined in kidney; Expressed as percent dose/organ. The format is ADME, organism-based. The conditions noted are these: 0.25 h. Summed up:
as §2

In data set [16] the test system is Rattus norvegicus. Description: In vivo biodistribution in rats after an intravenous injection at 2 min was determined in blood; Expressed as percent dose/organ. Format: ADME, organism-based. Summed up: as §2
Data set [17] has as its system Rattus norvegicus. Description: In vivo biodistribution in rats after an intravenous injection at 2 min was determined in brain; Expressed as percent dose/organ. The format is ADME, organism-based. Summed up:
as §2

The test system of data set [18] is Rattus norvegicus. Description: In vivo biodistribution in rats after an intravenous injection at 2 min was determined in heart; Expressed as percent dose/organ. Format: ADME, organism-based. Summed up:
as §2

Data set [19] concerns Rattus norvegicus. Nature of the data set: In vivo biodistribution in rats after an intravenous injection at 2 min was determined in kidney; Expressed as percent dose/organ. The format is ADME, organism-based. In outline:
as §2

The subject of data set [20] is Rattus norvegicus. Nature of the data set: In vivo biodistribution in rats after an intravenous injection at 2 min was determined in liver; Expressed as percent dose/organ. Format: ADME, organism-based. Summed up:
as §2

Data set [21] deals with Rattus norvegicus. Nature of the data set: In vivo biodistribution in rats after an intravenous injection at 2 min was determined in lung; Expressed as percent dose/organ. The format is ADME, organism-based. Summed up:
as §2

Data set [22] deals with Rattus norvegicus. Description: In vivo biodistribution in rats after an intravenous injection at 2 min was determined in muscle; Expressed as percent dose/organ. The format is ADME, organism-based, Muscle tissue. Summed up:
as §2

Data set [23] concerns Rattus norvegicus. Nature of the data set: In vivo biodistribution in rats after an intravenous injection at 2 min was determined in skin; Expressed as percent dose/organ. The format is ADME, organism-based. In outline:
as §2

The subject of data set [24] is Rattus norvegicus. Nature of the data set: In vivo biodistribution in rats after an intravenous injection at 2 min was determined in spleen; Expressed as percent dose/organ. Format: ADME, organism-based. Summed up: as §2
In data set [25] the test system is Rattus norvegicus. Description: In vivo biodistribution in rats after an intravenous injection at 2 min was determined in thyroid; Expressed as percent dose/organ. The format is ADME, organism-based, Thyroid gland. Summed up:
as §2

Data set [26] has as its system Rattus norvegicus. Description: In vivo biodistribution in rats after an intravenous injection at 60 min was determined in heart; Expressed as percent dose/organ. Format: ADME, organism-based. Particulars: 1 h. Summed up: as §2
In data set [27] the test system is Rattus norvegicus. Description: In vivo biodistribution in rats after an intravenous injection at 60 min was determined in kidney; Expressed as percent dose/organ. The format is ADME, organism-based. Particulars: 1 h. Summed up: as §2
In data set [28] the test system is Rattus norvegicus. Description: In vivo biodistribution in rats after an intravenous injection at 60 min was determined in liver; Expressed as percent dose/organ. Format: ADME, organism-based. The conditions noted are these: 1 h. Summed up: as §2
The test system of data set [29] is Rattus norvegicus. Nature of the data set: In vivo biodistribution in rats after an intravenous injection at 60 min was determined in muscle; Expressed as percent dose/organ. The format is ADME, organism-based, Muscle tissue. Particulars: 1 h. Summed up:
as §2

Data set [30] concerns Rattus norvegicus. Nature of the data set: In vivo biodistribution in rats after an intravenous injection at 15 min was determined in blood; Expressed as percent dose/organ. The format is ADME, organism-based. Particulars: 0.25 h. Summed up:
as §2

The test system of data set [31] is Rattus norvegicus. Description: In vivo biodistribution in rats after an intravenous injection at 15 min was determined in brain; Expressed as percent dose/organ. The format is ADME, organism-based. The conditions noted are these: 0.25 h. Summed up:
as §2

Data set [32] addresses T1, D(1A) dopamine receptor (Rattus norvegicus, UniProt P18901). Description: In vitro binding affinity to the rat striatal homogenate. In outline:
(§3)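 Saturation binding of [125I]FISCH to male Sprague-Dawley rat (200-250 g) striatal membranes. Tissue homogenized in ice-cold 50 mM Tris-HCl pH 7.4, pelleted twice at 20000g. Assay buffer 50 mM Tris pH 7.4, 120 mM NaCl, 5 mM KCl, 2 mM CaCl2, 1 mM MgCl2, with 40-60 μg protein. Incubated 20 min at 37 °C with stirring, then filtered through protamine-treated GF/B filters. Specific binding gives […].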

Data set [33] relates to Rattus norvegicus. Nature of the data set: In vivo biodistribution in rats after an intravenous injection at 60 min was determined in blood; Expressed as percent dose/organ. Format: ADME, organism-based. Particulars: 1 h. In outline:
as §2

The subject of data set [34] is Rattus norvegicus. Description: In vivo biodistribution in rats after an intravenous injection at 60 min was determined in brain; Expressed as percent dose/organ. Format: ADME, organism-based. The conditions noted are these: 1 h. In outline:
as §2

In data set [35] the target is T1, D(1A) dopamine receptor. Description: (§4) In vitro binding affinity to the rat striatal homogenate.
Data set [36] deals with T1, D(1A) dopamine receptor. Description: In vitro binding affinity towards Dopamine receptor D1 by displacing [125I]FISCH radioligand in rat striatal homogenate. Summed up: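 Assay buffer 50 mM Tris pH 7.4 with NaCl, KCl, CaCl2 and MgCl2, 40-60 μg protein. Incubated 20 min at 37 °C with stirring, then vacuum-filtered on GF/B filters pretreated with 0.2% protamine sulfate and washed with cold Tris.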

The species entered for data set [37] is Rattus norvegicus. The description is as §4. In outline: as §3
For data set [38], the target named is T1, D(1A) dopamine receptor. Description: In vitro binding affinity towards dDopamine receptor D1 by displacing [125I]FISCH radioligand in rat striatal homogenate. In outline: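 Competition against 0.15-0.30 nM [125I]FISCH on rat striatal membranes, each competitor at 7-11 concentrations. Assay buffer 50 mM Tris pH 7.4 with NaCl, KCl, CaCl2 and MgCl2, 40-60 μg protein. Incubated 20 min at 37 °C with stirring, then vacuum-filtered on GF/B filters pretreated with 0.2% protamine sulfate and washed with cold Tris.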

T1 sequence (P18901 whole entry): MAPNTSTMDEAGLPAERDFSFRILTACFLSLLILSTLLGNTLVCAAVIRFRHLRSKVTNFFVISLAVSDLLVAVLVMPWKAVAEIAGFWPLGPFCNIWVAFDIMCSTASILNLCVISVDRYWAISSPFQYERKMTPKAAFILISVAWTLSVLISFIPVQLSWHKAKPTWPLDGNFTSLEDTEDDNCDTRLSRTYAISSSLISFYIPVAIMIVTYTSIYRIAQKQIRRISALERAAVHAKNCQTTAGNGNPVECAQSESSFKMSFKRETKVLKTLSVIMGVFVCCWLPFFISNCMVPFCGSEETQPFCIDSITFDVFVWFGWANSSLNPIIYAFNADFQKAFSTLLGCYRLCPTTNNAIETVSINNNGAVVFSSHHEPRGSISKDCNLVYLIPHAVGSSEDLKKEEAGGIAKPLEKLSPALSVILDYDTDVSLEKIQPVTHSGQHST

In the case of `CN1CCc2cc(Cl)c(O)cc2C(c2ccc([125I])cc2)C1` (stereo not given), the Ratio is given as 6.19% in [1], 7.35% in data set [2] and 3.08% in [3]. The Biodistribution came to 0.67% in data set [4]; 0.04% in [5]; 1.47% in data set [6]; 9.25% in data set [7]; 0.38% in data set [8]; 14.72% in [9]. The Biodistribution in data set [10] is given as 2.73%; in data set [11], 34.22%; in data set [12], 9.62%; in data set [13], 0.56%; in data set [14], 0.06%; in [15], 2.09%. For the same compound, the Biodistribution is given as 3.46% in data set [16]; 2.27% in data set [17]; 1.97% in data set [18]; 5.98% in data set [19]; 17.1% in [20]; 8.55% in [21]. Further, the Biodistribution was 35.68% in data set [22]; 7.43% in data set [23]; 2.79% in [24]; 0.11% in [25]; 0.18% in [26]; 1.31% in data set [27]. In addition, the Biodistribution worked out at 12.32% in [28]; 19.07% in [29]; 2.28% in data set [30]; 1.4% in data set [31]; 1.83% in data set [33]; 0.55% in [34]. Besides, the Kd (usually the free concentration of one partner at which half of the binding sites on the other are occupied at equilibrium, for simple one-to-one binding) in [32] worked out at 1.43 nM.
As to `CN1CCc2ccc(O)cc2[C@@H](c2ccccc2)C1`, in data set [35], the Kd was 197 nM.
In the case of `CN1CCc2cc(I)c(O)cc2[C@@H](c2ccccc2)C1` (racemic), in [36], the affinity, expressed as Ki, was 13.4 nM. In addition, the dissociation constant Kd in [37] worked out at 0.7 nM.
Take `CN1CCc2cc(Cl)c(O)cc2C(c2ccc(I)cc2)C1` (racemic): the Ki (in general, the dissociation constant of the complex between target and ligand, obtained from inhibition or displacement) in data set [36] is 1.71 nM.
As to `O=C(c1ccc(F)cc1)C1CCN(CCn2c(=O)[nH]c3ccccc3c2=O)CC1` [KETANSERIN], the Ki in data set [38] is above 3000 nM.
`CN1CCc2cc(Cl)c(O)cc2[C@@H](c2ccccc2)C1` [SCH-23390] displayed a dissociation constant Kd in [37] of 0.36 nM. This counts as sub-nanomolar.
